Legend:
[1] = target: T1, PPARγ (Homo sapiens, UniProt P37231); experiment: PPARγ luciferase transactivation assay; type: cell-based
T1 sequence (P37231 238-503 limits assumed): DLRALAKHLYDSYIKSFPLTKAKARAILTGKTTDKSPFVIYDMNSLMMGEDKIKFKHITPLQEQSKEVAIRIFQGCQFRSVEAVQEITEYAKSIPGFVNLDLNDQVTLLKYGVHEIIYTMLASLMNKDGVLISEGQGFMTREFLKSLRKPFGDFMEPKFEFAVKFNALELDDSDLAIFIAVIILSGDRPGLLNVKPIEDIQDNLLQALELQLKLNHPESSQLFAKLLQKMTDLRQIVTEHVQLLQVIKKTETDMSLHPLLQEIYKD

[2] = test system: K562‐resistant cells; experiment: Induction of cell death by PI FACS analyses, without or with imatinib; type: cell-based; conditions: for cell death rate, compound in combination with imatinib: 10 μM compound + 1 μM imatinib
[3] = test system: COS‐7 cells; experiment: Modified MTT assay; type: cell-based, monkey; conditions: non-malignant COS-7 cells
Summary of the method: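 COS-7 cells seeded 2×10³ per well in triplicate, then 24 h in humidified 5% CO2/95% air at 37 °C before dosing. Test compound added at 20 μM alongside a DMSO vehicle control (DMSO ≤0.1% final) and incubated 72 h. Metabolic activity read by the EZ4U modified MTT (formazan) assay and expressed relative to vehicle control set at 100%. Mean + SD, ≥3 independent experiments, three replicates each.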

Structure (SMILES)	EC50 [1]	cell death rate, compound in combination with imatinib ([2]; 72 h)	also measured
CCCc1nc2ccccc2n1Cc1ccc(-c2ccccc2C(=O)OC)cc1 [2 b, Methyl 4′‐((2‐propyl‐1H‐benzo[d]imidazol‐1‐yl)methyl)‐[1,1′‐biphenyl]‐2‐carboxylate]	–	80%	PPARγ activation at 20 μM ([1]; compound at 20 μM, relative to pioglitazone 10 μM = 100 %): about 36%; cell death rate, compound alone ([2]; 10 μM compound, 72 h, without imatinib): 21%; cytotoxicity per se (in words) [3]: did not exert cytotoxicity per se
CCCc1nc2ccccc2n1Cc1ccc(-c2ccccc2C(=O)O)cc1 [3 b, 4′‐((2‐Propyl‐1H‐benzo[d]imidazol‐1‐yl)methyl)‐[1,1′‐biphenyl]‐2‐carboxylic acid]	6.98 ± 1.06 µM	31%	–
CCCc1nc2cc(Br)ccc2n1Cc1ccc(-c2ccccc2C(=O)OC)cc1 [5 b, Methyl 4′‐((5‐bromo‐2‐propyl‐1H‐benzo[d]imidazol‐1‐yl)methyl)‐[1,1′‐biphenyl]‐2‐carboxylate]	–	31%	–
CCc1c(C)n(Cc2ccc(-c3ccccc3C(=O)O)cc2)c2ccc(Br)cc12 [6 c, 4′‐((5‐Bromo‐3‐ethyl‐2‐methyl‐1H‐indol‐1‐yl)methyl)‐[1,1′‐biphenyl]‐2‐carboxylic acid]	9.52 ± 0.74 µM	–	–
CCCc1nc2ccc(Br)cc2n1Cc1ccc(-c2ccccc2C(=O)OC)cc1 [6‐Br‐CO2CH3, methyl 4′‐((6‐bromo‐2‐propyl‐1H‐benzo[d]imidazol‐1‐yl)methyl)‐[1,1′‐biphenyl]‐2‐carboxylate]	–	63%	–
Cc1ccc(NC(=O)c2ccc(CN3CCN(C)CC3)cc2)cc1Nc1nccc(-c2cccnc2)n1 [imatinib, reference compound]	–	–	cell death, imatinib alone ([2]; 1 μM imatinib, K562-resistant (KD225) cells): 10–20%
CCCc1nc2c(C)cc(-c3nc4ccccc4n3C)cc2n1Cc1ccc(-c2ccccc2C(=O)O)cc1 [telmisartan, reference compound]	4.78 ± 0.79 µM	–	–

More lines, main results first:

EC50 [1]	Structure (SMILES)	cell death rate, compound in combination with imatinib ([2]; 72 h)	also measured
10.4 ± 3.9 µM	O=C(O)c1ccccc1-c1ccc(Cn2c3ccccc3c3ccccc32)cc1 [3 a, 4′‐((9H‐Carbazol‐9‐yl)methyl)‐[1,1′‐biphenyl]‐2‐carboxylic acid]	–	–
6.86 ± 1.58 µM	CCc1c(C)n(Cc2ccc(-c3ccccc3C(=O)O)cc2)c2ccccc12 [3 c, 4′‐((3‐Ethyl‐2‐methyl‐1H‐indol‐1‐yl)methyl)‐[1,1′‐biphenyl]‐2‐carboxylic acid]	–	–
5.68 ± 1.07 µM	O=C(O)c1ccccc1-c1ccc(Cn2c3ccccc3c3cc(Br)ccc32)cc1 [6 a, 4′‐((3‐Bromo‐9H‐carbazol‐9‐yl)methyl)‐[1,1′‐biphenyl]‐2‐carboxylic acid]	–	–

— article PMC7318623 (Chemmedchem, 2020)
